pEC50: −log10 of the molar value. *1 amine or outer side, *2 acyl side, *3 side chain or, on linkers, in order; H or OH if unused. Where a SMILES comes first, the peptide text is derived from it. Bridges are numbered along the chain shown (N, C = ends). [ ]: non-standard residue; d: D form. Pro(4R-SH) = O=C([C@@H]1C[C@@H](S[*:3])CN1[*:1])[*:2]; Pro(4S-SH) = O=C([C@@H]1C[C@H](S[*:3])CN1[*:1])[*:2]; Sar = CNCC(=O)O

Assay [1] deals with T1, Angiotensin II receptor (AT-1) type-1 (Rattus norvegicus, UniProt P29089+P25095).
T1 sequence (P29089 whole entry): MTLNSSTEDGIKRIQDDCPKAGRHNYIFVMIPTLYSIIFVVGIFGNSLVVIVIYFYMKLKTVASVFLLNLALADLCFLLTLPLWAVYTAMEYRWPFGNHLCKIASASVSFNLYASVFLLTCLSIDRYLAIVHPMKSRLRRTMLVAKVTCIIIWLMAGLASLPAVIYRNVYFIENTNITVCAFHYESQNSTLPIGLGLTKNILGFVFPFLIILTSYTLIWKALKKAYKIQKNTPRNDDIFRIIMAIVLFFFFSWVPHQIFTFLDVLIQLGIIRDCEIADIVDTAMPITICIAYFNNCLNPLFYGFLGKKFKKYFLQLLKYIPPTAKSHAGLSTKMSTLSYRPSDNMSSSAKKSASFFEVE
T1 sequence (P25095 whole entry): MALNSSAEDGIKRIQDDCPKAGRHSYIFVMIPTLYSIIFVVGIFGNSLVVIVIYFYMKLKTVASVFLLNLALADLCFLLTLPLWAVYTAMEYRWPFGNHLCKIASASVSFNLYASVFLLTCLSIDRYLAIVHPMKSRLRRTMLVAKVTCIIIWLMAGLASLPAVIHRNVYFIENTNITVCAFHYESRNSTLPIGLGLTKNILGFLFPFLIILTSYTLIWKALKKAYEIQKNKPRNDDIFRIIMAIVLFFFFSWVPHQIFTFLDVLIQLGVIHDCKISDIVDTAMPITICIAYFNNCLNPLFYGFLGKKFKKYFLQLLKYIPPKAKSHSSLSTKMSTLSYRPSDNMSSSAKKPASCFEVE
Put plainly: In vitro binding affinity to the angiotensin II receptor, type 1 in rat liver. The gist of the method:
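Buffer: 50 mM NaH2PO4 pH 7.1 with 100 μM bacitracin, 0.2% BSA, 100 mM NaCl, 10 mM MgCl2, 1 mM EGTA. Incubated 1 h at 25 °C, then filtered, and filters counted. IC50 from weighted nonlinear regression to the mass action equation.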

Assay [2] has as its target T2, Type-1 angiotensin II receptor (Oryctolagus cuniculus, UniProt P34976).
T2 sequence (P34976 whole entry): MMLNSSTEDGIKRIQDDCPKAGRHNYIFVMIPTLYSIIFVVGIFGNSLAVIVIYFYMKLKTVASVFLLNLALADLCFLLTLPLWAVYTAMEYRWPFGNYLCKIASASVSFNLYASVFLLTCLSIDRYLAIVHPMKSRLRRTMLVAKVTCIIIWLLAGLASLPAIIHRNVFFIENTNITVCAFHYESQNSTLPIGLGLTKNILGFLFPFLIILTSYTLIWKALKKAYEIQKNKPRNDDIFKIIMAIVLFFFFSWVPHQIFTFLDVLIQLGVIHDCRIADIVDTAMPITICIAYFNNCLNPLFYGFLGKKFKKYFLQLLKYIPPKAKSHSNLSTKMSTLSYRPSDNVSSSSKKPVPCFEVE
Kind of assay: Agonist efficacy assessed from contractile responses on rabbit aorta Angiotensin II receptor, type 1; Not Active. The format is functional, tissue-based. Summed up: (§1)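 Rabbit thoracic aortic rings held in 20-mL baths of Krebs-bicarbonate at 37 °C, gassed with 5% CO2 in oxygen. Resting tension 4.0 g, 90-min equilibration. Peptides added cumulatively until maximal response. EC50 read graphically from the curves as the concentration giving 50% of maximal contraction.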

Another assay is filed under the species Oryctolagus cuniculus. Kind of assay: Agonist efficacy assessed from contractile responses on rabbit aorta (AT1). Type of assay: functional. Summed up: as §1

Consider `CNCC(=O)N[C@@H](CCCN=C(N)N)C(=O)N1C[C@@H]2C[C@H]1C(=O)N[C@@H](Cc1ccc(O)cc1)C(=O)N[C@H](C(=O)N[C@@H](Cc1c[nH]cn1)C(=O)N1CCC[C@H]1C(=O)N[C@@H](Cc1ccccc1)C(=O)O)CSS2` (H-[Sar]R[Pro(4S-SH)]YCHPF-OH; disulfide 3-5), for which, in assay [1], the IC50 – broadly, the concentration at which inhibition is half-maximal – is on record as 4700 nM. Besides, the EC50 entry in assay [2] was “Not Active”.

Consider `CNCC(=O)N[C@@H](CCCN=C(N)N)C(=O)N[C@H]1CSS[C@@H]2C[C@@H](C(=O)N[C@@H](Cc3c[nH]cn3)C(=O)N3CCC[C@H]3C(=O)N[C@@H](Cc3ccccc3)C(=O)O)N(C2)C(=O)[C@H](Cc2ccc(O)cc2)NC1=O` (H-[Sar]RCY[Pro(4R-SH)]HPF-OH; disulfide 3-5), for which the pEC50 (usually the negative decadic logarithm of the EC50, by convention in mol/L) in the assay filed under Oryctolagus cuniculus is 6.80. Further, the IC50 in assay [1] stood at 18 nM.
